Here are results for one molecule from ChEMBL document CHEMBL3576847, “Discovery of 1-(3,3-dimethylbutyl)-3-(2-fluoro-4-methyl-5-(7-methyl-2-(methylamino)pyrido[2,3-d]pyrimidin-6-yl)phenyl)urea (LY3009120) as a pan-RAF inhibitor with minimal paradoxical activation and activity against BRAF or RAS mutant tumor cells” (J Med Chem, 2015).

SMILES strings stand for the structures. pIC50: −log10 of the molar value. In brackets after ≈: the same amount, converted by molar mass. Activity calls are given as the source filed them. The rule behind the calls is not given here.

Series [1] is described as follows: Solubility of the compound in simulated fed gastric fluid. The format is ADME.
Series [2] deals with Tyrosine-protein kinase CSK (Homo sapiens, UniProt P41240). The experiment in a line: Competitive binding affinity to CSK in human A375 cells after 15 mins in presence of ATP analogue. Format: cell-based, A-375. The essentials:
(§1)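 A375 whole-cell lysate incubated with compound for 15 min. Binding to over 170 kinases was measured by direct competition with an ATP analog (KiNativ platform). IC50 reported in nM.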

A short description of series [3]: Oral bioavailability in dog at 10 mg/kg administered in API capsule. The format is ADME, organism-based, Canis lupus familiaris. Particulars: in vivo.
A short description of series [4]: Solubility of the compound in simulated fasted intestinal fluid. The format is ADME.
A short description of series [5]: AUC (0 to 24 hrs) in Sprague-Dawley rat at 10 mg/kg, po administered as suspension in 20% cyclodextrin. The format is ADME, organism-based. More on the design: dose 10 mg/kg, time < 24 hr, route oral. Particulars: in vivo.
A short description of series [6]: Half life in Sprague-Dawley rat at 10 mg/kg, po administered as suspension in 1% HEC. The format is ADME, organism-based. The settings on record: in vivo.
In series [7] the target is eIF-2-alpha kinase GCN2 (Homo sapiens, UniProt Q9P2K8). The series can be described thus: Competitive binding affinity to GCN2 in human A375 cells after 15 mins in presence of ATP analogue. The format is cell-based, A-375. The method, boiled down: as §1
Series [8] is described as follows: Clearance in monkey at 1 mg/kg, iv administered as 20% cyclodextrin solution. Format: ADME, organism-based, Macaca mulatta. Particulars: rhesus monkey, in vivo. The essentials: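 Single 1 mg/kg iv dose given as a 20% cyclodextrin solution to rat, dog (male, fasted, crossover, n = 4) or monkey (male, fasted). Clearance, volume of distribution and half-life were calculated. Clearance is also expressed relative to species hepatic blood flow (Qh).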

Series [9] concerns the target Dual specificity mitogen-activated protein kinase kinase 5 (Homo sapiens, UniProt Q13163). The experiment in a line: Competitive binding affinity to MAP2K5 in human A375 cells after 15 mins in presence of ATP analogue. Format: cell-based, A-375. The method, boiled down: as §1
Series [10] can be described thus: Paradoxical activation of RAS/RAF/MEK signaling pathway in human HCT116 cells expressing wild type BRAF assessed as ERK phosphorylation at >100 nM. Format: cell-based. Particulars: HCT-116.
A short description of series [11]: Permeability across MDCK cells expressing MDR1. Format: ADME, cell-based, Canis lupus familiaris. The settings on record: dog, read-out: permeability.
Series [12] relates to Canis familiaris. The experiment in a line: Clearance in dog at 1 mg/kg, iv administered as suspension in 20% cyclodextrin relative to hepatic blood flow. The format is ADME, organism-based, Canis lupus familiaris. Particulars: in vivo.
A short description of series [13]: Oral bioavailability in dog at 10 mg/kg administered as solid suspension. Format: ADME, organism-based, Canis lupus familiaris. Particulars: in vivo.
The nature of series [14]: Paradoxical activation of RAS/RAF/MEK signaling pathway in human HCT116 cells expressing wild type BRAF assessed as ERK phosphorylation at <100 nM. The format is cell-based. The settings on record: HCT-116.
Series [15] can be described thus: Half life in Sprague-Dawley rat at 1 mg/kg, iv administered as suspension in 20% cyclodextrin. Format: ADME, organism-based. The settings on record: in vivo.

Chain of Dual specificity mitogen-activated protein kinase kinase 5 (Q13163 whole entry): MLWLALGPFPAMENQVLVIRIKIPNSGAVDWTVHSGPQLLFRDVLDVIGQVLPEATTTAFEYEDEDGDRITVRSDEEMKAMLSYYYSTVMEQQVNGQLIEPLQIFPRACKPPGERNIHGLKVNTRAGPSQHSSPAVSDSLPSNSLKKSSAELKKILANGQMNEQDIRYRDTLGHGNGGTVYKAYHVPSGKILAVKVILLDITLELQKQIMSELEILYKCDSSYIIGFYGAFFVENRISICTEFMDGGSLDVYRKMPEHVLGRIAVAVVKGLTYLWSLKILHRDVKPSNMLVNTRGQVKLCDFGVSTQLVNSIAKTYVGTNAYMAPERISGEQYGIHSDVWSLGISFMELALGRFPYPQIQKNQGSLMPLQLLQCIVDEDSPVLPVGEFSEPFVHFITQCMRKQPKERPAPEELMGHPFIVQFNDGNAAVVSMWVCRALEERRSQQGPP
Chain of Tyrosine-protein kinase CSK (P41240 whole entry): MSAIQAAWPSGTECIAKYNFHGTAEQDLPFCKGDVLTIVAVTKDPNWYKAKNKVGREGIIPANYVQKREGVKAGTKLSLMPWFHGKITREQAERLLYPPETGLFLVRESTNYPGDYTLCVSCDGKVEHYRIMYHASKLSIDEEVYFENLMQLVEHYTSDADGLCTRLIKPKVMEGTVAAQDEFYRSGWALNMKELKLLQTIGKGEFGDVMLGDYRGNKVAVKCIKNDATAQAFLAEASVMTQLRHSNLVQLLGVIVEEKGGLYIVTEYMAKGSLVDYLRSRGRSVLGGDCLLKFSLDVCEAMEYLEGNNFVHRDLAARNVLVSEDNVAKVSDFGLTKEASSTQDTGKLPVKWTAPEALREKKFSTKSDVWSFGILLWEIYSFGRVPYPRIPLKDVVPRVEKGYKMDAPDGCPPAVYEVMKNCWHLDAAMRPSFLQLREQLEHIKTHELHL
Chain of eIF-2-alpha kinase GCN2 (Q9P2K8 whole entry): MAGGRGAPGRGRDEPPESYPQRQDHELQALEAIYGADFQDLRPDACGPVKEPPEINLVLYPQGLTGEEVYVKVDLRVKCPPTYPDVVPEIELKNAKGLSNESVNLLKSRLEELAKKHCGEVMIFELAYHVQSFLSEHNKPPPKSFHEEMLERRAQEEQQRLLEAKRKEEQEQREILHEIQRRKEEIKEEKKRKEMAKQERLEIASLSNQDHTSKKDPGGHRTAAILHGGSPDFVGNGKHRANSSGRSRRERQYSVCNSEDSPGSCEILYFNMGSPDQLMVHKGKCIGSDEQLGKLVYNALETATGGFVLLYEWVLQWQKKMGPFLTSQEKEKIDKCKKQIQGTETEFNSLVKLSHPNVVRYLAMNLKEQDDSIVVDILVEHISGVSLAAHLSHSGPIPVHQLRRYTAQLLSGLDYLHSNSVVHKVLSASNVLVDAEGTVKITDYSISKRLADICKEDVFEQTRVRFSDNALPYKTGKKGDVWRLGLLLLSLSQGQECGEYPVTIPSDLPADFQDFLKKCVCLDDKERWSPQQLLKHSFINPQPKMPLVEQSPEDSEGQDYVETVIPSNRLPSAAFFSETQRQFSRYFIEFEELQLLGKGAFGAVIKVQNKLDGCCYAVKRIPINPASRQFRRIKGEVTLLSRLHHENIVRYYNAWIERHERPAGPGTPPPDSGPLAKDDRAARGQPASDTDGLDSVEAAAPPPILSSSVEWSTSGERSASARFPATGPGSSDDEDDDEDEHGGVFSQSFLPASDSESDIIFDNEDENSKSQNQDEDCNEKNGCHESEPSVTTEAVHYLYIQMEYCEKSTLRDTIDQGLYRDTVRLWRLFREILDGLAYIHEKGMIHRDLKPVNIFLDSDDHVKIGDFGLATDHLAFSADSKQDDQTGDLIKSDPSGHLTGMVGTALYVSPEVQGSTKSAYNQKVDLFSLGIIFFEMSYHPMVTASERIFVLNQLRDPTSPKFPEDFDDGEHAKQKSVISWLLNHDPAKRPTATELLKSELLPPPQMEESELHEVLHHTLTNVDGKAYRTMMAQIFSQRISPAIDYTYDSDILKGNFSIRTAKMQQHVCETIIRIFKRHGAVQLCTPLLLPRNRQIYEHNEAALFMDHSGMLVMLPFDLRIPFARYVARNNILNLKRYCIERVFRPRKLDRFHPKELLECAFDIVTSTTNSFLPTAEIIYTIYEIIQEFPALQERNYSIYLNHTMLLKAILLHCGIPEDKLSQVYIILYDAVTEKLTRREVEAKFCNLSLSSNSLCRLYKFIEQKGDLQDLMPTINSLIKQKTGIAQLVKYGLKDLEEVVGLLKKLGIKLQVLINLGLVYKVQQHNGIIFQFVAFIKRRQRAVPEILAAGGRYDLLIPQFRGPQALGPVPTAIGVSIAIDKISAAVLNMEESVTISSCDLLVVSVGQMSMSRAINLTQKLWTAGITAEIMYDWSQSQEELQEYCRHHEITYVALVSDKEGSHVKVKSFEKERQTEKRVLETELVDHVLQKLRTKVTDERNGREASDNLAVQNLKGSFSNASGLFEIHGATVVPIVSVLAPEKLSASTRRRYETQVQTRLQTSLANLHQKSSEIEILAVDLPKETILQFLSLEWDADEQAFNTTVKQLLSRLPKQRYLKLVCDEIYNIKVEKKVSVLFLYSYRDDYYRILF

As to `CNc1ncc2cc(-c3cc(NC(=O)NCCC(C)(C)C)c(F)cc3C)c(C)nc2n1` [LY-3009120], the solubility in [1] and in series [4] was 2 µg/mL (≈ 4.71 µM) throughout. In addition, the pIC50 was 6.54 in series [2], 6.35 in [7] and 6.10 in [9]. Moreover, the values for the bioavailability in [3] and in series [13] were 0.2% and 16.7%, respectively. Also, in series [5], the AUC(0-t) at 24 h was 1670 ng·h/mL. Further, the half-life in series [6] was 1.4 h; in series [15], 1.1 h. Further, the clearance in series [8] was 25.9 mL/min/kg. Moreover, the result in [10] was inactive. The Papp in [11] came out at 47 ×10⁻⁶ cm/s. Further, the CL in series [12] was 30%. Also, the outcome in series [14] was Active.
